CRFR2-BP antag = blocks CRF-induced signaling of the CRF-BP/CRF-R2 complex. HEK293 CRF-R2/CRF-BP, CRF-induced calcium fluorescence. inhibition, % at 11.8 µM. hit rate 0.59% among 350,000. AID 588475;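 active means inhibition of the ligand-induced calcium signal above about 50% at the single tested concentration, limit read from the data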
DDE Tn7 FP inh = DD(E)-Tn7 binding inhibition, primary FP screen. P02675. FP displacement of FITC-Tn7 peptide from fibrin DD(E); 0% = median of compound wells per plate. inhibition, % at 8.3 µM. hit rate 0.13% among 370,000. AID 720508;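 active means inhibition above the mean of compounds falling within the control limits plus 3 SD of them, cut at about 14% in these data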
Target sequence (P02675 whole entry, looked up): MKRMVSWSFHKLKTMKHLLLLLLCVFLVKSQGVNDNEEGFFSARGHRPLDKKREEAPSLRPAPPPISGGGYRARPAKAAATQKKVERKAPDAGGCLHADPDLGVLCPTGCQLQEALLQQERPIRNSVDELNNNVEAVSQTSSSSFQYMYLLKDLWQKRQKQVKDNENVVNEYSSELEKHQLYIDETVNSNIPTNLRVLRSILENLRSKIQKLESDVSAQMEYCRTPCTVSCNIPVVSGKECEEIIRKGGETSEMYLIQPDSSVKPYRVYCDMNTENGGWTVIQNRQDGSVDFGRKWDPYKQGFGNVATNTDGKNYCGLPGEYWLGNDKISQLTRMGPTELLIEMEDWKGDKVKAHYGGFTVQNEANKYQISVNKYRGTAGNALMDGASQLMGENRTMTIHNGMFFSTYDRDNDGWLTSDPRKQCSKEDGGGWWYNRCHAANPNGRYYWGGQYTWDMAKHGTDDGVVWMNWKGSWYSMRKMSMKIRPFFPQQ
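Also added: labelled Tn7 tracer, 0.1 µM; Assay system: human fibrin DD(E) protein; Amount: 2 µM fibrin DD(E); Schedule: 10 min compound pre-incubation, 3 h probe incubation at room temperature; Repeats: one replicate per compound; Read-out basis: percent inhibition; Measured by: fluorescence polarization of the labelled Tn7 tracer.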
Tn6 DDE FP = DD(E)-Tn6 binding inhibition, primary FP screen; inhibition, % at 8.3 µM; Fibrin DD(E) TRITC-Tn6 fluorescence polarization displacement; hit rate 0.21% among 370,000;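 active means inhibition above a per-campaign cutoff: mean of compounds within control limits plus 3 SD, cut at about 15% in these data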
CRFBP-R2 agonist = CRF-BP/CRF-R2 complex agonism; HEK293 CRF-R2/CRF-BP, calcium dye fluorescence (FLIPR); percent of saturating CRF peptide response; hit rate 0.46% among 350,000; AID 588473; activation, % at 13.2 µM;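 active means activation of at least 50%, plus an integration ratio under a set limit after plate pattern correction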
CendR NRP1 mod = alters CendR peptide binding to human NRP-1 | hit rate 0.85% among 360,000 | FAM-RPARPAR peptide binding to NRP-1, fluorescence polarization | AID 602438 | inhibition, % at 25 µM | O14786;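 active means inhibition or corrected inhibition above about 18%, plus a signal ratio from 0.5 to 1.5, limit read from the data, passing the limit was not always enough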
KLK7 zymogen act = proKLK7 (human) activation, primary screen; purified proKLK7, EDANS-DABCYL substrate fluorescence; 100% is mature enzyme control, 0% vehicle; activation, % at 7 µM; P49862; hit rate 0.9% among 370,000;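 active means activation above the mean of all tested compounds plus 3 SD, computed per campaign excluding outliers beyond control limits, cut at about 13% in these data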
Of the large screens only hits and unclear results are named; the others gave an inactive call. Sampled rows, rich in hits. Any-hit rate of the full collection: about 2.9%.

COc1ccc(OC)c(NC(=O)CSc2ncnc3c2cnn3-c2ccccc2Cl)c1	CRFR2-BP antag 56 (no result: DDE Tn7 FP inh, Tn6 DDE FP, KLK7 zymogen act)
CCCCC(=O)Nc1ccc(NC(=O)c2ccc([N+](=O)[O-])cc2)cc1OC	none
C/C(=N\NC(=O)c1ccc(NS(=O)(=O)c2cccs2)cc1)c1ccccc1	CRFR2-BP antag 58
O=c1oc(-c2ccccc2)cc(Cl)c1Cl	KLK7 zymogen act 347.0
NC1=NC[C@@H](CC2CCCCC2)N1CCc1cc(C(F)(F)F)cc(C(F)(F)F)c1	CRFBP-R2 agonist 78 (no result: DDE Tn7 FP inh, Tn6 DDE FP, KLK7 zymogen act)
CCCCC(=O)Nc1ccc(C(=O)Nc2ccc(OC)cc2[N+](=O)[O-])cc1	CRFBP-R2 agonist 117
Nc1cc(-c2ccccc2)nn1Cc1ccccc1	CendR NRP1 mod 41
CN(C)c1ccc(/C=C/c2ccncc2)cc1	CRFBP-R2 agonist 173
Cc1cccc(NC(=O)CSc2nnc(SCc3ccc(Cl)cc3)s2)c1	none (no result: CRFR2-BP antag, CRFBP-R2 agonist, CendR NRP1 mod)
O=c1nc2s/c(=C\c3ccc(-c4ccccc4[N+](=O)[O-])o3)c(=O)n2nc1-c1ccccc1	CendR NRP1 mod 36
C[C@@H](CO)N(Cc1cn(Cc2ccccc2)nn1)S(=O)(=O)c1ccc(F)cc1Br	none (no result: CRFR2-BP antag, CRFBP-R2 agonist, CendR NRP1 mod)
CC(C)N(C(=O)[C@H]1C[C@H](CC(=O)NCc2ccco2)C(=O)N2CCc3c([nH]c4cc(CCC(=O)N(C)C)ccc34)[C@]12C)C(C)C	CRFR2-BP antag 60
Cc1ccc(O)c(C(=O)c2cc(C#N)c(=O)n(-c3nccs3)c2)c1	CRFBP-R2 agonist 166, KLK7 zymogen act 17
O=C(CCc1nnc2ccc(NCc3ccco3)nn12)N1CCN(c2ccccc2F)CC1	CRFR2-BP antag 52.1
C=CCNC(=O)c1ccsc1N	Tn6 DDE FP 17 (no result: CRFR2-BP antag, CRFBP-R2 agonist)
COc1ccc(N=C2C(=Nc3ccc(OC)cc3)N(c3ccc(OC)cc3)C(=S)N2C(=O)c2ccc(OC)cc2)cc1	none
O=C(COC(=O)c1cc(Cl)ccc1O)NCCC1=CCCCC1	CendR NRP1 mod 20.5
N#Cc1ccc(NC(=O)OC2CCC23CCC(c2ccccc2)CC3)cc1 (stereo not drawn)	none (no result: CRFR2-BP antag, CRFBP-R2 agonist, CendR NRP1 mod)
CCOc1cc(C(c2c(O)nc(SC)[nH]c2=O)c2c(O)nc(SC)[nH]c2=O)ccc1O	CendR NRP1 mod 30
Cc1csc(SC(C)C(=O)NCc2ccc3c(c2)OCO3)n1 (stereo not drawn)	CendR NRP1 mod 26
CC(=O)N1CCN(S(=O)(=O)c2cccc(C(=O)NCc3ccc(F)cc3)c2)CC1	CRFR2-BP antag 89.3
O=C(O)c1ccc(NC2=C(Cl)C(=O)c3ccccc3C2=O)cc1	CRFR2-BP antag 101, CendR NRP1 mod 29
COc1ccc(-n2c(SCC(=O)Nc3ccccc3-c3ccccc3)nnc2-c2ccccn2)cc1	none (no result: CRFR2-BP antag, CRFBP-R2 agonist, CendR NRP1 mod)
Cc1ccc(C)c2sc(NC(=O)c3ccc(N4C(=O)CCC4=O)cc3)nc12	CRFBP-R2 agonist 116
Cc1cc(SCC(=O)Nc2cccc(S(N)(=O)=O)c2)c(C)cc1Br	CRFR2-BP antag 103
CC(C)[C@H](NC(=O)c1ccccc1)C(=O)OCC(=O)c1ccccc1F	none
Cc1cc(C)c2c(N)c(C(=O)c3ccc(Cl)c(Cl)c3)sc2n1	none
CCOC(=O)c1sc(NC(=O)CSc2n[nH]c(-c3ccccc3)n2)c(C#N)c1C	none
N#CC1=C(N)OC2=C(CN(Cc3ccccc3)C/C2=C\c2cccnc2)C1c1cccnc1 (stereo not drawn)	none
COc1c(C(C)(C)C)cc(S(=O)(=O)N2c3ccccc3C[C@H]2C)cc1C(C)(C)C	none (no result: CRFR2-BP antag, CRFBP-R2 agonist, CendR NRP1 mod, KLK7 zymogen act)
COc1ccc2c(c1)CCCN2C(=O)C1CCCN(S(=O)(=O)c2cccs2)C1 (stereo not drawn)	none (no result: CRFR2-BP antag, CRFBP-R2 agonist, CendR NRP1 mod)
COc1ccc(CCNC(=O)COc2ccc(N(C)S(=O)(=O)c3ccc(C)cc3)cc2)cc1OC	CRFR2-BP antag 103
CCOC(=O)CC[C@@H]1CC[C@]2(CCCN(Cc3ccc(Cl)cc3)C2)O1	none (no result: CRFR2-BP antag, CRFBP-R2 agonist, CendR NRP1 mod)
COc1ccccc1NC(=O)O[C@@H]1CC[C@@]23CCCN2C(=O)CCC[C@H]3C1	none (no result: CRFR2-BP antag, CRFBP-R2 agonist, CendR NRP1 mod, KLK7 zymogen act)
O=C(O)c1cccc2c1C(=O)N(Cc1ccccc1)C2	CRFR2-BP antag 63

Screening data as filed in PubChem BioAssay.
